Test results: ChEMBL document CHEMBL4477243, “Discovery and SAR of a novel series of potent, CNS penetrant M4 PAMs based on a non-enolizable ketone core: Challenges in disposition” (Bioorg Med Chem Lett, 2016); call rule not given here

Columns and labels:
[1] = target: T1, Muscarinic acetylcholine receptor M4 (Homo sapiens, UniProt P08173); assay: Positive allosteric modulation activity at human M4 receptor expressed in CHO cells co-expressing Gqi5 protein assessed as potentiation of EC20 acetyl choline-induced response by calcium mobilization assay; type: functional, cell-based
T1 sequence (P08173 whole entry): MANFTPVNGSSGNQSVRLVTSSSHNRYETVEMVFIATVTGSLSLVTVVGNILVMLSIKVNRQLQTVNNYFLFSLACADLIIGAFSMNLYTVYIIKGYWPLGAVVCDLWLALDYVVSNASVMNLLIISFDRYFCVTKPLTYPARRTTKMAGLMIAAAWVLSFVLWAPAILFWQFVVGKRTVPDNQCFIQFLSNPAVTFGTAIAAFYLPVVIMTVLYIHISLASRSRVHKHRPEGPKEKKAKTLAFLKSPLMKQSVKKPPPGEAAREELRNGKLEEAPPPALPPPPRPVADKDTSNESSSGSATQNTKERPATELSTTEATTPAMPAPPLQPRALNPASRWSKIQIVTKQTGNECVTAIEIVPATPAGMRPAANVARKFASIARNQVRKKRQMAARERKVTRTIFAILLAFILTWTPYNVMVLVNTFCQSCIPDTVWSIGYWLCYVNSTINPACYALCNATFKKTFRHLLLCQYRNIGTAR
Summary of the method: (§1)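 Calcium mobilization in CHO cells stably co-expressing human or rat M4 with the chimeric Gqi5 protein. Test compound given with a fixed EC20 concentration of acetylcholine. Potency reported as EC50; efficacy as % of the acetylcholine maximum. Means of three independent experiments, each in triplicate.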

[2] = target: T2, Muscarinic acetylcholine receptor M4 (Rattus norvegicus, UniProt P08485); assay: Positive allosteric modulation activity at rat M4 receptor expressed in CHO cells co-expressing Gqi5 protein assessed as potentiation of EC20 acetyl choline-induced response by calcium mobilization assay; type: functional, cell-based; details: read-out: EC50; summary of the method: as §1
T2 sequence (P08485 whole entry): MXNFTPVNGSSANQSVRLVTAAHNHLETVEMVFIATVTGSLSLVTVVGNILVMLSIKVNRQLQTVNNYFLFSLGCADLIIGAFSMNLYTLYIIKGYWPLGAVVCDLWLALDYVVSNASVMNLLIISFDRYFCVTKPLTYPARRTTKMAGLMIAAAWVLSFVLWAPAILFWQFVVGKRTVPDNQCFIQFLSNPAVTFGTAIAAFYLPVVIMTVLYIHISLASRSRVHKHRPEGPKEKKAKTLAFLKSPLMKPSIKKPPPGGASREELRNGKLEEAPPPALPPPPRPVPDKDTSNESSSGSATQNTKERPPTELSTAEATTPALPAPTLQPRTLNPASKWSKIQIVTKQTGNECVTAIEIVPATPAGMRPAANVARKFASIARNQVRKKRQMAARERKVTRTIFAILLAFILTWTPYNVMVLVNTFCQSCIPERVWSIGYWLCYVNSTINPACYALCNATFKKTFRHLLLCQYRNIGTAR

Cytochrome P450 = assay: Inhibition of Cytochrome P450 (unknown origin); type: ADME, protein assay; details: human
Cytochrome P450 1A2 = target: T3, Cytochrome P450 1A2 (Homo sapiens, UniProt P05177); assay: Inhibition of CYP1A2 (unknown origin); type: ADME
T3 sequence (P05177 whole entry): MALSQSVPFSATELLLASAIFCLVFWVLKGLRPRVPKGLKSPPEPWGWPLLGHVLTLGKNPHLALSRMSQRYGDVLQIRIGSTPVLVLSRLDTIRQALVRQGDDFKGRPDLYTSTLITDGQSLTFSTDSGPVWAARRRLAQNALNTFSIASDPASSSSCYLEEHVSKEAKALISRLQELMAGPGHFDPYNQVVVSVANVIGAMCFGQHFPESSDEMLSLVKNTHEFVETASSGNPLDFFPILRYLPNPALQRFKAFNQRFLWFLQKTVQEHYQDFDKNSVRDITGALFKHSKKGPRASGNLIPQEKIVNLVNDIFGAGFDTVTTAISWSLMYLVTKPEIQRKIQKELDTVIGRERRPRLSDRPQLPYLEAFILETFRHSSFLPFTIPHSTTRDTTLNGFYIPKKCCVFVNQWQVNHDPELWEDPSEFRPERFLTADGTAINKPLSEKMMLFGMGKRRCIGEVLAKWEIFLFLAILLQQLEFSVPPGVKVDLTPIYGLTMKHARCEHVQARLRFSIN

[3] = Fraction unbound in human plasma; type: ADME, cell-free
Summary of the method: (§2)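 Plasma protein binding, reported as fraction unbound in rat and human plasma. Single experiment (n=1) run in triplicate.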

[4] = Fraction unbound in rat plasma; type: ADME, cell-free; summary of the method: as §2
[5] = target: T4, Muscarinic acetylcholine receptor M4 (Homo sapiens) (UniProt P08173); assay: Positive allosteric modulation activity at human M4 receptor expressed in CHO cells co-expressing Gqi5 protein assessed as potentiation of EC20 acetyl choline-induced response by calcium mobilization assay relative to acetylcholine; type: functional, cell-based; summary of the method: as §1
T4 sequence (whole entry): T1 sequence (P08173 whole entry)

[6] = target: T5, Muscarinic acetylcholine receptor M4 (Rattus norvegicus) (UniProt P08485); assay: Positive allosteric modulation activity at rat M4 receptor expressed in CHO cells co-expressing Gqi5 protein assessed as potentiation of EC20 acetyl choline-induced response by calcium mobilization assay relative to acetylcholine; type: functional, cell-based; summary of the method: as §1
T5 sequence (whole entry): T2 sequence (P08485 whole entry)

[7] = Ratio of drug level in Sprague-Dawley rat brain to plasma at 0.2 to 0.25 mg/kg, iv administered as cassette dose measured 0.25 hrs post dose; type: ADME, organism-based; details: brain and plasma
Summary of the method: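 Male Sprague-Dawley rats (n=1) received an IV cassette dose of 0.20-0.25 mg/kg. Brain and plasma sampled 0.25 hr post-administration. Total brain:plasma partition coefficient (Kp) measured; unbound coefficient (Kp,uu) calculated.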

[8] = Selectivity ratio of EC50 for rat M4 receptor expressed in CHO cells co-expressing Gqi5 protein to EC50 for human M4 receptor expressed in CHO cells co-expressing Gqi5 protein; type: cell-based

Row | Structure (SMILES) | EC50 ([1]; read-out: EC50) | EC50 [2] | inhibition (INH) (Cytochrome P450) | inhibition (INH) (Cytochrome P450 1A2) | fraction unbound [3] | fraction unbound [4] | %max [5] | %max [6] | Kp at 0.25 h [7] | EC50 ([1]; read-out: pEC50 (converted)) | Ratio EC50 [8]
1 | Nc1c(C(O)c2ccncc2)sc2nc(OCc3ccncc3)c3c(c12)CCC3 (stereo unspecified) | > 10000 nM | > 10000 nM | – | – | – | – | – | – | – | – | –
2 | Cc1nnc2sc(C(O)c3ccccc3)c(N)c2c1C (stereo unspecified) | > 10000 nM | > 10000 nM | – | – | – | – | – | – | – | – | –
3 | Cc1cc(C)c2c(N)c(C(O)c3ccc(F)c(Cl)c3)sc2n1 (stereo unspecified) | > 10000 nM | > 10000 nM | – | – | – | – | – | – | – | – | –
4 | Cc1nc2sc(C(O)c3cccnc3)c(N)c2c(C)c1Cl (stereo unspecified) | > 10000 nM | > 10000 nM | – | – | – | – | – | – | – | – | –
5 | Nc1c(C(=O)c2ccncc2)sc2nc(OCCN3CCOCC3)c3c(c12)CCC3 | 76 nM | 417 nM | Not Active | Active | 0.005 to 0.18 | 0.005 to 0.18 | – | – | – | – | –
6 | COc1ccc(C(O)c2sc3nnc(C)c(C)c3c2N)cc1 (stereo unspecified) | > 10000 nM | > 10000 nM | – | – | – | – | – | – | – | – | –
7 | COc1ccc(CCC(=O)c2sc3nnc(C)c(C)c3c2N)cc1F | 380 nM | 254 nM | – | – | – | – | 69.1% | 77.2% | 11 | – | –
8 | Nc1c(C(=O)c2ccncc2)sc2nc(O)c3c(c12)CCCC3 | 37 nM | 182 nM | Not Active | Active | 0.005 to 0.18 | 0.005 to 0.18 | 63.8% | 52.7% | 0.83 to 6.95 | 75.9 nM | –
9 | Cc1nnc2sc(C(=O)c3cccnc3)c(N)c2c1C | 105 nM | 417 nM | Not Active | Active | 0.005 to 0.18 | 0.005 to 0.18 | 74% | 95% | 0.83 to 6.95 | – | –

Second part, led by results:

Row | EC50 ([1]; read-out: EC50) | EC50 [2] | inhibition (INH) (Cytochrome P450) | inhibition (INH) (Cytochrome P450 1A2) | fraction unbound [3] | fraction unbound [4] | %max [5] | %max [6] | Kp at 0.25 h [7] | EC50 ([1]; read-out: pEC50 (converted)) | Structure (SMILES) | Ratio EC50 [8]
10 | > 10000 nM | > 10000 nM | – | – | – | – | – | – | – | – | COc1ccc(C(O)c2sc3nc(C)cc(C)c3c2N)cc1 (stereo unspecified) | –
11 | 479 nM | 490 nM | Not Active | Active | 0.005 to 0.18 | 0.005 to 0.18 | 48% | 54% | 0.83 to 6.95 | – | COc1ccc(C(=O)c2sc3nc(C)cc(C)c3c2N)cc1 | –
12 | 479 nM | 540 nM | – | – | – | – | 59.1% | 67.9% | 11 | – | Cc1cc(C)c2c(N)c(C(=O)CCc3ccncc3)sc2n1 | –
13 | 355 nM | 380 nM | Not Active | Active | 0.005 to 0.18 | 0.005 to 0.18 | 70% | 73% | 0.83 to 6.95 | – | Cc1cc(C)c2c(N)c(C(=O)c3ccc(O)cc3)sc2n1 | –
14 | 562 nM | 3980 nM | Not Active | Active | 0.005 to 0.18 | 0.005 to 0.18 | 39% | 35% | 0.83 to 6.95 | – | Cc1cc(C)c2c(N)c(C(=O)c3ccc(F)cc3F)sc2n1 | 4 to 7
15 | > 10000 nM | > 10000 nM | – | – | – | – | – | – | – | – | Cc1cc(C)c2c(N)c(C(O)c3ccc(O)cc3)sc2n1 (stereo unspecified) | –
16 | 240 nM | 195 nM | Not Active | Active | 0.005 to 0.18 | 0.005 to 0.18 | 45% | 41% | 0.83 to 6.95 | – | Cc1cc(C)c2c(N)c(C(=O)c3ccc(F)c(Cl)c3)sc2n1 | –
